# Results of several laboratories.
# Protocols differ between the studies behind these lines.
# PRMT3: Protein arginine N-methyltransferase 3 (PRMT3, Homo sapiens, UniProt O60678)
# TDP1: Tyrosyl-DNA phosphodiesterase 1 (TDP1, Homo sapiens, UniProt Q9NUW8)
# PTPN1: Tyrosine-protein phosphatase non-receptor type 1 (PTPN1, Homo sapiens, UniProt P18031)
# Rhomboid protease AarA: Rhomboid protease AarA (Providencia stuartii, UniProt P46116)
# PDE7A: High affinity 3',5'-cyclic-AMP phosphodiesterase 7A (PDE7A, Homo sapiens, UniProt Q13946)
# GSR: Glutathione reductase, mitochondrial (GSR, Homo sapiens, UniProt P00390)
# LDHA: L-lactate dehydrogenase A chain (LDHA, Homo sapiens, UniProt P00338)
# MAOA: Amine oxidase [flavin-containing] A (MAOA, Homo sapiens, UniProt P21397)
target,assay,system,conditions,IC50 [µM],Compound
PRMT3,"enzyme activity, inhibitor, fluorescence",,,> 100,N=C(NCCCSC[C@H]1O[C@@H](n2cnc3c(NCCCc4ccccc4)ncnc32)[C@H](O)[C@@H]1O)NCC1CCCCC1
PRMT3,"enzyme activity, inhibitor, fluorescence",,,> 100,Nc1ncnc2c1ncn2[C@@H]1O[C@H](CSCCNC(=O)NCCCc2ccccc2)[C@@H](O)[C@H]1O
TDP1,"enzyme activity, inhibitor",,,5.5,COc1cc2c(OC)nc3c4cc5c(cc4cc(OCCCN(C)C)c3c2cc1OC)OCO5
"Mitogen-activated protein kinase kinase kinase 7 (MAP3K7, Homo sapiens, UniProt O43318)","enzyme activity, inhibitor, ATP luminescence",,,> 10,C[C@@H]1C[C@H]2O[C@@H]2/C=C\C=C\C(=O)Cc2c(Cl)c(O)cc(O)c2C(=O)O1
PTPN1,"enzyme activity, inhibitor",,,41.1,CC1=C[C@@]2(C[C@H](C)[C@H]3CC=C(CO)C(=O)[C@@H]3O2)OC1=O
Rhomboid protease AarA,"enzyme activity, inhibitor, fluorescence",,,71,COc1oc(=O)c2cc(N)ccc2c1Cl
TDP1,"enzyme activity, inhibitor, fluorescence",,,4.8,COc1cc2c(OC)nc3c4cc5c(cc4cc(OCCCN4CCCC4)c3c2cc1OC)OCO5
"High affinity nerve growth factor receptor (NTRK1, Homo sapiens, UniProt P04629)","enzyme activity, inhibitor, radiometric",,,0.144,CCn1ncc2c1-c1cnc(N)c(c1)O[C@H](C)c1cc(F)ccc1-c1nn(C)nc1C2
"Homeodomain-interacting protein kinase 3 (HIPK3, Homo sapiens, UniProt Q9H422)","enzyme activity, inhibitor",,,> 10,CCOc1ccc2c(-c3cc(C)nc(Nc4cc(OC)cc(C(F)(F)F)c4)n3)cnn2n1
PRMT3,"enzyme activity, inhibitor, fluorescence",,,22,Nc1ncnc2c1ncn2[C@@H]1O[C@H](CSCCNC(=O)Nc2ccc(Cl)cc2)[C@@H](O)[C@H]1O
PDE7A,"enzyme activity, inhibitor",,,> 10,COc1ccc(C2=NN(C3CCCCCC3)C(=O)[C@@H]3CC=CC[C@H]23)cc1-c1ccc(C(N)=O)cc1 (relative stereo)
PTPN1,"enzyme activity, inhibitor, absorbance",,,500,N[C@@H](Cc1ccc(C(F)(F)P(=O)(O)O)cc1)C(=O)O
TDP1,"enzyme activity, inhibitor",,,5.5 to 13,CCN(CC)CCCOc1cc2cc3c(cc2c2nc(OC)c4cc(OC)c(OC)cc4c12)OCO3
GSR,"enzyme activity, inhibitor, absorbance",,,> 100,CN(C)CCCN1c2ccccc2CCc2ccc(Cl)cc21
LDHA,"enzyme activity, inhibitor",,,> 50,NS(=O)(=O)c1cccc(Cc2c(-c3ccc(F)c(F)c3)[nH]n(-c3nc(C(=O)O)cs3)c2=O)c1
GSR,"enzyme activity, inhibitor, absorbance",,,> 100,CN1CCN(CCCN2c3ccccc3Sc3ccc(Cl)cc32)CC1
PDE7A,"enzyme activity, inhibitor",,,0.279,COc1cc(/C=C2\SC(=O)NC2=O)cc(F)c1OCCNc1nc2c(cnn2C2CCCC2)c(=O)[nH]1
"Tyrosine-protein kinase Lyn (LYN, Homo sapiens, UniProt P07948)","enzyme activity, inhibitor",,,0.0358,CN1CCN(c2ccc(Nc3ncc4cc(C#N)c(=O)n(C5CCCC5)c4n3)cc2)CC1
LDHA,"enzyme activity, inhibitor",,,0.308,O=C(O)c1ccc(CN2C(=O)c3cccc(NC(=O)c4ccc(Cl)s4)c3C2=O)cc1
"Homeodomain-interacting protein kinase 4 (HIPK4, Homo sapiens, UniProt Q8NE63)","enzyme activity, inhibitor, radiometric",,,0.003,CNC(=O)c1cc2c(Oc3ccc(NC(=O)C4(C(=O)Nc5ccc(F)cc5)CC4)cc3)ccnc2cc1OC
"Broad substrate specificity ATP-binding cassette transporter ABCG2 (ABCG2, Homo sapiens, UniProt Q9UNQ0)","transporter uptake, inhibitor, radiometric",Sf9,"0.75 min, cell membranes",50.3,CCS(=O)(=O)N1CC(CC#N)(n2cc(-c3ncnc4[nH]ccc34)cn2)C1
"Cone cGMP-specific 3',5'-cyclic phosphodiesterase subunit alpha' (PDE6C, Homo sapiens, UniProt P51160)","enzyme activity, inhibitor",,,> 100,CSc1ccc(/C=C2/C(C)=C(CC(=O)O)c3cc(F)ccc32)cc1
PRMT3,"enzyme activity, inhibitor, radiometric",,,1.03,CC1(C)C(/C=C/C=C2/N(CCCc3ccccc3)c3ccc(Cl)cc3C2(C)C)=[N+](CCCc2ccccc2)c2ccc(Cl)cc21
"Glucagon-like peptide 2 receptor (GLP2R, Homo sapiens, UniProt O95838)","cAMP, antagonist",,,3.6,N#Cc1ccc(COc2cccc(C3CCN(Cc4nc5ccc(C(=O)O)cc5n4C[C@@H]4CCO4)CC3)n2)c(F)c1
PRMT3,"enzyme activity, inhibitor, radiometric",,,0.72,CC1(C)C(/C=C/C=C2/N(CCCc3ccccc3)c3ccc4ccccc4c3C2(C)C)=[N+](CCCc2ccccc2)c2ccc3ccccc3c21
PDE7A,"enzyme activity, inhibitor",,,> 0.1,CN1C(=O)c2c(nn(Cc3ccc(-c4cccc(F)n4)cc3)c2Nc2ccccc2)N2C1=N[C@@H]1CCC[C@@H]12
PTPN1,"enzyme activity, inhibitor, absorbance",,pH 7,2.8,O=C(CC(=O)c1cccc(N(Cc2ccccc2)Cc2ccccc2)c1)C(=O)N1CCN(C(=O)C(=O)CC(=O)c2cccc(N(Cc3ccccc3)Cc3ccccc3)c2)CC1
Rhomboid protease AarA,"enzyme activity, inhibitor, fluorescence",,,18,O=C(Cc1cccs1)N[C@@H]1C(=O)N2C(C(=O)[O-])=C(C[n+]3ccccc3)CS[C@H]12
"Solute carrier family 22 member 6 (SLC22A6, Homo sapiens, UniProt Q4U2R8)","transporter uptake, inhibitor",,,1.08,Cc1cccc(Nc2ccccc2C(=O)O)c1C
"Coagulation factor IX (F9, Homo sapiens, UniProt P00740)","enzyme activity, inhibitor",,,2.2,CC[C@@H](C(=O)Nc1ccc(C(N)=O)c(F)c1)n1cc(OC)c(-c2cc(Cl)ccc2-n2cc(C(F)(F)F)nn2)cc1=O
MAOA,"enzyme activity, inhibitor, fluorescence",,,45.2,C#CCOc1ccc(/C=C/C(=O)N2CCC(Cc3ccccc3)CC2)cc1OC
LDHA,"enzyme activity, inhibitor",,pH 7.4,139,O=c1cc(-c2ccc(O)c(O)c2)oc2cc(O[C@@H]3O[C@H](CO)[C@@H](O)[C@H](O)[C@H]3O)cc(O)c12
"Protein arginine N-methyltransferase 5 (PRMT5, Homo sapiens, UniProt O14744)","enzyme activity, inhibitor, radiometric",,,< 2.4,Nc1ncnc2c1ncn2[C@@H]1O[C@H](CSCCNC(=O)NCc2ccccc2)[C@@H](O)[C@H]1O
MAOA,"enzyme activity, inhibitor",,,50.2,O=c1cc(-c2ccc(O)cc2)oc2c([C@@H]3O[C@H](CO)[C@@H](O)[C@H](O)[C@H]3O)c(O)c([C@@H]3O[C@H](CO)[C@@H](O)[C@H](O)[C@H]3O)c(O)c12
PRMT3,"enzyme activity, inhibitor, fluorescence",,,81,Nc1ncnc2c1ncn2[C@@H]1O[C@H](CSCCNC(=O)Nc2cccc3ccccc23)[C@@H](O)[C@H]1O
"Receptor-interacting serine/threonine-protein kinase 2 (RIPK2, Homo sapiens, UniProt O43353)",cell-free assay,,,1.71,CC(C)(C)n1nc(-c2cnc3cc(OC4CC4)ccc3c2)c(C(N)=O)c1N
LDHA,"enzyme activity, inhibitor",,pH 7.4,153,COc1cc(-c2cc(=O)c3c(O)c(OC)c(O[C@@H]4O[C@H](CO)[C@@H](O)[C@H](O)[C@H]4O)cc3o2)ccc1O
MAOA,"enzyme activity, inhibitor",,,22.7,O=C(/C=C/c1ccc(O)cc1)c1ccc(O)cc1O
